In ChEMBL document CHEMBL1142097, “EthA, a common activator of thiocarbamide-containing drugs acting on different mycobacterial targets” (Antimicrob Agents Chemother, 2007):
Activity calls are given as the source filed them. The rule behind the calls is not given here.

Columns and labels:
[1] = test system: Mycobacterium tuberculosis variant bovis; assay: Inhibition of mycolic acid synthesis in Mycobacterium bovis BCG str. Pasteur 1173P2 overexpressing ethA gene; type: functional
In short: (§1)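 Mid-log cultures in Sauton medium exposed to graded drug concentrations (μg/ml) for 16 h at 37°C, then pulsed with 1 μCi/ml [2-14C]acetate for 8 h at 37°C. Cells PBS-washed, hydrolysed with 15% tetrabutylammonium hydroxide at 100°C overnight, methylated with CH3I in CH2Cl2; fatty and mycolic acid methyl esters resolved by TLC and autoradiographed.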

[2] = test system: Mycobacterium tuberculosis variant bovis; assay: Inhibition of oleic acid synthesis in Mycobacterium bovis BCG str. Pasteur 1173P2 overexpressing ethA gene; type: functional; in short: as §1

## CC(C)CCSc1ccc(NC(=S)Nc2ccc(SCCC(C)C)cc2)cc1
[1]
  Activity: Active
[2]
  Activity: Active
